From ChEMBL document CHEMBL4819096, “Antibacterial activity of noscapine analogs” (Bioorg Med Chem Lett, 2021) come the findings set out here.

The structures appear in SMILES notation. In brackets after ≈: the same amount, converted by molar mass. Activity calls are given as the source filed them. The calls are words filed in the database; no cut-off is given here.

For data set [1], the system named is Pseudomonas aeruginosa. In words: Antibacterial activity against Pseudomonas aeruginosa R42 assessed as inhibition of bacterial growth measured after 16 to 20 hrs by two-fold serial microbroth dilution method. Conditions: time 16-20 hrs. The data set is classed as functional, organism-based. The essentials:
(§1)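 Broth microdilution in LB and M9 medium. Inoculum adjusted to about 5 × 10⁵ cells/ml. Compound diluted twofold serially in microplate wells, then plates covered and incubated at 37 °C with shaking. Growth read as OD600. MIC taken as the lowest concentration giving no growth after 16–20 h.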
In general terms: Dilution methods test growth across graded concentrations, often in twofold steps.

The test system of data set [2] is Escherichia coli. In words: Antibacterial activity against Escherichia coli assessed as inhibition of bacterial growth measured after 16 to 20 hrs by two-fold serial microbroth dilution method. The data set is classed as functional. The following applies: time 16-20 hrs. The essentials: as §1
Data set [3] concerns Escherichia coli. In words: Antibacterial activity against Escherichia coli ATCC25922 assessed as inhibition of bacterial growth measured after 16 to 20 hrs by two-fold serial microbroth dilution method. It is filed as functional, organism-based. Conditions: ATCC 25922, time 16-20 hrs. In outline: as §1
The next data set deals with Citrobacter koseri. Description: Antibacterial activity against Citrobacter koseri R38 assessed as inhibition of bacterial growth measured after 16 to 20 hrs by two-fold serial microbroth dilution method. It is filed as functional, organism-based. Conditions: time 16-20 hrs. The essentials:
as §1

Data set [4] concerns HEK293. Description: Induction of cell cycle arrest in human HEK293 cells assessed as increase in accumulation of cells at G2/M phase at 14.9 uM after 24 hrs by propidium iodide staining based flow cytometry. Conditions: hek293, 24 h. The essentials: (§2)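 HEK293 cells exposed to compound or vehicle (0.1% DMSO), then harvested by centrifugation (400 × g, 5 min). Fixed/permeabilized in ice-cold 70% ethanol for 24 h at −20 °C, PBS-washed twice, treated with RNase A (0.5 mg/ml) for 5 min at room temperature, then PI (50 µg/ml) for 30 min. DNA content measured by flow cytometry on a linear scale. At least duplicate runs; mean ± S.E.M.; Wilcoxon test versus vehicle.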
Background: A flow cytometer gives signals particle by particle.

Another data set deals with Bacillus subtilis. In words: Antibacterial activity against Bacillus subtilis 3HM assessed as inhibition of bacterial growth measured after 16 to 20 hrs by two-fold serial microbroth dilution method. Conditions: time 16-20 hrs. It is filed as functional, organism-based. The essentials: as §1
Data set [5] has as its system Escherichia coli. Description: Antibacterial activity against ampicillin/cefotaxime/tetracycline/ceftriaxone-resistant Escherichia coli mx7 assessed as inhibition of bacterial growth measured after 16 to 20 hrs by two-fold serial microbroth dilution method. The data set is classed as functional, organism-based. Conditions: time 16-20 hrs. The essentials:
(§3)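 Broth microdilution MIC in LB and M9 medium. Inoculum adjusted to about 5 × 10⁵ cells/ml. Compound serially diluted twofold. Plates covered and incubated at 37 °C with shaking. OD600 read; MIC taken as the lowest concentration giving no growth after 16–20 h.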

Data set [6] concerns HEK293. In words: Induction of cell cycle arrest in human HEK293 cells assessed as decrease in accumulation of cells at G1 phase at 14.9 uM measured after 24 hrs by propidium iodide staining based flow cytometry. The following applies: hek293, 24 h. In outline: as §2
Another data set concerns Aeromonas. In words: Antibacterial activity against Aeromonas sp. O9 assessed as inhibition of bacterial growth measured after 16 to 20 hrs by two-fold serial microbroth dilution method. The data set is classed as functional, organism-based. Conditions: time 16-20 hrs. The essentials: as §1
The test system of the next data set is Candida albicans. In words: Antibacterial activity against ampicillin/cefotaxime/tetracycline/ceftriaxone/fosfomycin-resistant Candida albicans 181210169-1 assessed as inhibition of fungal growth measured after 16 to 20 hrs by two-fold serial microbroth dilution method. It is filed as functional, organism-based. The following applies: time 16-20 hrs. The essentials:
as §3

The test system of a further data set is Enterobacter. Description: Antibacterial activity against Enterobacter sp. O54 assessed as inhibition of bacterial growth measured after 16 to 20 hrs by two-fold serial microbroth dilution method. The following applies: time 16-20 hrs. It is filed as functional, organism-based. The essentials: as §1
A further data set deals with Proteus vulgaris. In words: Antibacterial activity against Proteus vulgaris O41 assessed as inhibition of bacterial growth measured after 16 to 20 hrs by two-fold serial microbroth dilution method. It is filed as functional, organism-based. Conditions: time 16-20 hrs. In outline: as §1
For data set [7], the system named is HEK293. Description: Induction of cell cycle arrest in human HEK293 cells assessed as increase in accumulation of apoptotic cells at sub G1 phase at 14.9 uM after 24 hrs by propidium iodide staining based flow cytometry. The following applies: hek293, 24 h. In outline:
as §2

Data set [8] can be described thus: Cytotoxicity against human HEK293 cells assessed as reduction in cell viability measured after 28 hrs by PrestoBlue reagent based fluorescence analysis. In outline: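 HEK293 cells seeded at 25*10³ per well in DMEM with 10% FBS, 2 mM L-Glu and 50 µg/ml gentamicin. Cells held 24 h at 37 °C, 5% CO2 before compound was added (final DMSO 0.1%), then incubated 28 h. Viability read by PrestoBlue fluorescence at 590 nm, expressed relative to 0.1% DMSO control (100%). CC50 derived by curve fitting.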

Another data set has as its system Morganella morganii. Description: Antibacterial activity against Morganella morganii R36 assessed as inhibition of bacterial growth measured after 16 to 20 hrs by two-fold serial microbroth dilution method. Conditions: time 16-20 hrs. It is filed as functional, organism-based. The essentials:
as §1

In a further data set the test system is Klebsiella aerogenes. Description: Antibacterial activity against Enterobacter aerogenes R41 assessed as inhibition of bacterial growth measured after 16 to 20 hrs by two-fold serial microbroth dilution method. It is filed as functional, organism-based. The following applies: time 16-20 hrs. In outline:
as §1

The subject of another data set is Proteus sp. Description: Antibacterial activity against ampicillin/cefotaxime/tetracycline/ceftriaxone/fosfomycin-resistant Proteus sp. O14 assessed as inhibition of bacterial growth measured after 16 to 20 hrs by two-fold serial microbroth dilution method. The data set is classed as functional, organism-based. Conditions: time 16-20 hrs. In outline: as §3
Data set [9] concerns Pseudomonas aeruginosa. In words: Antibacterial activity against ampicillin/cefotaxime-resistant Pseudomonas aeruginosa ATCC 27853 assessed as inhibition of bacterial growth measured after 16 to 20 hrs by two-fold serial microbroth dilution method. The data set is classed as functional, organism-based. The following applies: time 16-20 hrs. In outline: as §3
The test system of the next data set is Klebsiella oxytoca. In words: Antibacterial activity against Klebsiella oxytoca R48 assessed as inhibition of bacterial growth measured after 16 to 20 hrs by two-fold serial microbroth dilution method. Conditions: time 16-20 hrs. The data set is classed as functional, organism-based. In outline: as §1
The test system of another data set is Staphylococcus aureus. In words: Antibacterial activity against Fosfomycin resistant Staphylococcus aureus ATCC USA 206 assessed as inhibition of bacterial growth measured after 16 to 20 hrs by two-fold serial microbroth dilution method. The data set is classed as functional, organism-based. Conditions: time 16-20 hrs. The essentials:
as §3

Another data set has as its system Klebsiella pneumoniae. Description: Antibacterial activity against ampicillin/fosfomycin-resistant Klebsiella pneumonia 181210171-2 assessed as inhibition of bacterial growth measured after 16 to 20 hrs by two-fold serial microbroth dilution method. It is filed as functional, organism-based. Conditions: time 16-20 hrs. The essentials: as §3
The next data set concerns Enterobacter cloacae. Description: Antibacterial activity against ampicillin/cefotaxime/tetracycline/ceftriaxone-resistant Enterobacter cloacae O3 assessed as inhibition of bacterial growth measured after 16 to 20 hrs by two-fold serial microbroth dilution method. The data set is classed as functional, organism-based. Conditions: time 16-20 hrs. The essentials: as §3

For a further data set, the system named is Hafnia alvei. Description: Antibacterial activity against Ampicillin resistant Hafnia alvei O31 assessed as inhibition of bacterial growth measured after 16 to 20 hrs by two-fold serial microbroth dilution method. It is filed as functional, organism-based. Conditions: time 16-20 hrs. The essentials:
as §3

The test system of data set [10] is HEK293. In words: Induction of cell cycle arrest in human HEK293 cells assessed as increase in accumulation of apoptotic cells at sub G1 phase at 71 uM measured after 48 hrs by propidium iodide staining based flow cytometry. The following applies: hek293, 48 h. In outline: (§4)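 Cell-cycle profiling of HEK293 cells treated with compound or vehicle (0.1% DMSO). Cells harvested (400 × g, 5 min) and fixed in ice-cold 70% ethanol for 24 h at −20 °C. Washed in PBS, treated with RNase A (0.5 mg/ml, 5 min, room temperature), then stained with propidium iodide (50 µg/ml, 30 min). DNA content read by flow cytometry on a linear scale. At least duplicate; mean ± S.E.M.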

Data set [11] can be described thus: Selectivity index, ratio of CC50 for human HEK293 cells to MIC for antibacterial activity against Escherichia coli. The data set is classed as toxicity. The following applies: read-out: Selectivity Index.
For data set [12], the system named is HEK293. In words: Induction of cell cycle arrest in human HEK293 cells assessed as increase in accumulation of cells at S phase at 71 uM after 24 hrs by propidium iodide staining based flow cytometry. The following applies: hek293, 24 h. The essentials: as §4
Data set [13] deals with HEK293. Description: Induction of cell cycle arrest in human HEK293 cells assessed as increase in accumulation of cells at S phase at 12.6 uM after 24 hrs by propidium iodide staining based flow cytometry. The following applies: hek293, 24 h. In outline:
as §2

The subject of data set [14] is HEK293. In words: Induction of cell cycle arrest in human HEK293 cells assessed as increase in accumulation of apoptotic cells at sub G1 phase at 12.6 uM after 72 hrs by propidium iodide staining based flow cytometry. The following applies: hek293, 72 h. In outline: as §2

Turning to `COc1c2c(cc3c1C(CC(=O)/C=C/C1=C(C)CCCC1(C)C)[N+](C)(C)CC3)OCO2.[I-]` (stereo not drawn), the result in the data set on Pseudomonas aeruginosa [1], with Escherichia coli [3], in the data set with Bacillus subtilis, with Escherichia coli [5], in the data set on Aeromonas and with Candida albicans was Active. For the same compound, the outcome in the data set on Morganella morganii, with Klebsiella aerogenes, with Klebsiella oxytoca, with Staphylococcus aureus, in the data set with Klebsiella pneumoniae and in the data set on Enterobacter cloacae was Active. In addition, the outcome in the data set on Hafnia alvei was Active. Also, the MIC (as a rule, the least concentration at which growth counts as inhibited) with Escherichia coli [2] was 22.6 µM. In addition, the outcome in the data set with Citrobacter koseri, in the data set on Enterobacter, in the data set on Proteus vulgaris, with Proteus sp. and in the data set on Pseudomonas aeruginosa [9] was inactive. Also, the Activity result with HEK293 [4], in the data set with HEK293 [6] and in the data set with HEK293 [7] was “Toxic” in each case. Also, in [8], the CC50 (commonly the concentration giving 50% cytotoxicity) at 28 h is 14.9 µM.

For the compound `CCn1c(O)c(C(=O)CC2c3c(cc4c(c3OC)OCO4)CCN2C)c(=O)n(CC)c1=S` (stereo not drawn), the Activity result with HEK293 [10] and with HEK293 [12] was “Toxic” throughout. The outcome with Pseudomonas aeruginosa [1], in the data set on Escherichia coli [3], with Citrobacter koseri, with Escherichia coli [5], in the data set with Aeromonas and with Candida albicans was inactive. Also, the outcome in the data set on Enterobacter, in the data set on Proteus vulgaris, in the data set on Morganella morganii, in the data set on Klebsiella aerogenes, with Proteus sp. and with Pseudomonas aeruginosa [9] was inactive. Moreover, the outcome in the data set with Klebsiella oxytoca, in the data set with Klebsiella pneumoniae, with Enterobacter cloacae and in the data set on Hafnia alvei was inactive. Further, in the data set on Escherichia coli [2], the minimum inhibitory concentration (MIC) came to 13.5 µM (≈ 6.23 µg/mL). Further, the selectivity ratio in data set [11] worked out at 5.5. The outcome with Bacillus subtilis and in the data set with Staphylococcus aureus was Active. Besides, in data set [8], the CC50 at 28 h amounted to 71 µM.

Regarding `CCCc1ccc(C(=O)CC2c3c(cc4c(c3OC)OCO4)CC[N+]2(C)C)cc1.[I-]` (stereo not drawn), the outcome in the data set with Pseudomonas aeruginosa [1], in the data set on Escherichia coli [3], with Bacillus subtilis, in the data set on Escherichia coli [5], with Aeromonas and with Candida albicans was Active. Also, the outcome with Enterobacter, in the data set with Proteus vulgaris, in the data set on Morganella morganii, in the data set with Klebsiella aerogenes, in the data set on Proteus sp. and in the data set on Staphylococcus aureus was Active. Besides, the result with Klebsiella pneumoniae, in the data set on Enterobacter cloacae and in the data set on Hafnia alvei was Active. Besides, the MIC in the data set with Escherichia coli [2] was 11.3 µM. Further, the Activity entry with HEK293 [13] and with HEK293 [14] was “Toxic” throughout. Also, the outcome in the data set on Citrobacter koseri, with Pseudomonas aeruginosa [9] and with Klebsiella oxytoca was inactive. In addition, the cytotoxic concentration (CC50) at 28 h in [8] came to 12.6 µM.
